In ChEMBL document CHEMBL1126276, “Synthesis and antimalarial properties of 1-imino derivatives of 7-chloro-3-substituted-3,4-dihydro-1,9(2H,10H)-acridinediones and related structures” (J Med Chem, 1992):
Several values for one entry are separate records, joined by “and”; a condition that tells them apart may be missing. Equal entries are not always repeated.

Key:
Type in all cases: functional
Plasmodium berghei [1] = experiment: Antimalarial activity in Plasmodium berghei infected mice (Mus musculus) after subcutaneous 640 mg/kg dose
Summary of the method: (§1)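 Normal drug-sensitive P. berghei strain in mice. Compound dissolved or suspended in sesame or peanut oil, given parenterally as a single subcutaneous dose 72 h postinfection.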

Plasmodium berghei [2] = experiment: Antimalarial activity in Plasmodium berghei infected mice (Mus musculus) after subcutaneous 160 mg/kg dose; summary of the method: as §1
Plasmodium berghei [3] = experiment: Antimalarial activity in Plasmodium berghei infected mice (Mus musculus) after subcutaneous 320 mg/kg dose; summary of the method: as §1
Plasmodium berghei [4] = experiment: Antimalarial activity in Plasmodium berghei infected mice (Mus musculus) after 40 mg/kg subcutaneous dose
Summary of the method: (§2)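 […] in mice infected with a normal drug-sensitive P. berghei strain. Compound dissolved or suspended in sesame or peanut oil, given as a single subcutaneous dose 72 h postinfection.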

Plasmodium berghei [5] = experiment: Antimalarial activity Plasmodium berghei infected mice (Mus musculus) after 640 mg/kg subcutaneous dose; summary of the method: as §2
Plasmodium berghei [6] = experiment: Antimalarial activity in Plasmodium berghei infected mice (Mus musculus) after 160 mg/kg subcutaneous dose; summary of the method: as §2
Plasmodium berghei [7] = experiment: Antimalarial activity in Plasmodium berghei infected mice (Mus musculus) after 80 mg/kg subcutaneous dose; summary of the method: as §2
Plasmodium berghei [8] = experiment: Antimalarial activity in Plasmodium berghei infected mice (Mus musculus) after 20 mg/kg subcutaneous dose; summary of the method: as §2

Row | Structure (SMILES) | No. of cured mice (Plasmodium berghei [1]) | No. of cured mice (Plasmodium berghei [2]) | No. of cured mice (Plasmodium berghei [3]) | Delta mean survival time (Plasmodium berghei [4]) | Delta mean survival time (Plasmodium berghei [5]) | Delta mean survival time (Plasmodium berghei [6]) | Delta mean survival time (Plasmodium berghei [7]; 80 mg/kg) | Delta mean survival time (Plasmodium berghei [8]) | Delta mean survival time (Plasmodium berghei [7])
1 | CN1CCN(CCC/N=C2\CC(c3ccc(Cl)c(Cl)c3)Cc3c2c(=O)c2cc(Cl)ccc2n3O)CC1 (centres undefined) | 5 | 5 | 5 | 7.4 |  |  |  |  | 
2 | COc1cc(C2C/C(=N\CCCN3CCCC3)c3c(n(O)c4ccc(Cl)cc4c3=O)C2)cc(OC)c1OC (centres undefined) |  |  |  | 0.2 | 6.4 | 0.6 |  |  | 
3 | CCCC/N=C1\CC(c2ccc(Cl)c(Cl)c2)Cc2c1c(=O)c1cc(Cl)ccc1n2O (centres undefined) | 5 | 3 | 5 | 6.1 |  |  | 9.9 and 8.3 | 2.5 | 
4 | O=C1CC(c2ccccc2C(F)(F)F)Cc2nc3ccc(Cl)cc3c(O)c21 (centres undefined) |  |  |  | 0.7 | 8.3 | 8.5 |  |  | 
5 | CCCCCCC/N=C1\CC(c2cccc(C(F)(F)F)c2)Cc2c1c(=O)c1cc(Cl)ccc1n2O (centres undefined) | 5 | 3 | 5 |  |  | 5 |  |  | 2.8
6 | O=C1CC2(CCCCC2)Cc2nc3ccc(Cl)cc3c(O)c21 |  |  |  | 0.6 | 0.2 | 0 |  |  | 
7 | O=C1CC(c2ccc(Cl)cc2Cl)Cc2nc3c(Cl)ccc(Cl)c3c(O)c21 (centres undefined) |  |  |  | 0.1 | -0.1 | 0.3 |  |  | 
8 | CN(C)CCC/N=C1\CC(C)(C)Cc2c1c(=O)c1cc(Cl)ccc1n2O |  |  |  | 0.2 | 2.8 | 0.4 |  |  | 
9 | CN(C)CCC/N=C1\CC(c2ccc(C(F)(F)F)cc2)Cc2nc3ccc(C(F)(F)F)cc3c(O)c21 (centres undefined) | 5 |  |  | 3.1 |  | 7.1 |  |  | 
10 | CN(C)CCC/N=C1\CC(c2ccc(C(F)(F)F)cc2)Cc2nc3cccc(Cl)c3c(O)c21 (centres undefined) | 5 | 4 |  | 7.7 |  | 24.9 |  |  | 
11 | CCN(CC)CCC/N=C1\CC(c2cc(OC)c(OC)c(OC)c2)Cc2c1c(=O)c1cc(Cl)ccc1n2O (centres undefined) |  |  |  | 0.4 | 6.1 | 0.7 |  |  | 
12 | CCCC/N=C1\CC(c2ccc(C(F)(F)F)cc2)Cc2nc3ccc(Cl)cc3c(O)c21 (centres undefined) | 5 | 1 |  | 6 |  | 10.1 |  |  | 
13 | CN(C)CCCCCCC/N=C1\CC(c2ccc(Cl)c(Cl)c2)Cc2c1c(=O)c1cc(Cl)ccc1n2O (centres undefined) | 5 | 5 | 5 | 6.5 |  |  |  |  | 11.3
14 | O=C1CC(c2ccc(Cl)cc2Cl)Cc2nc3cc(Cl)ccc3c(O)c21 (centres undefined) |  |  |  | -0.1 | 1.3 | 0.1 |  |  | 
15 | O=C1CC(c2cccc(C(F)(F)F)c2)Cc2c1c(=O)c1cc(Cl)ccc1n2O (centres undefined) | 5 | 3 | 5 | 8.8 |  | 13.4 |  | 6 | 12.1
16 | CCN(CC)CC(C)(C)C/N=C1\CC(c2cc(OC)c(OC)c(OC)c2)Cc2c1c(=O)c1cc(Cl)ccc1n2O (centres undefined) |  |  |  | 0.5 | 4.7 | 0.7 |  |  | 
17 | CC1(C)CC(=O)c2c(nc3ccccc3c2O)C1 | 5 | 2 |  | 3.8 |  | 5.6 |  |  | 
18 | CCCCn1c2c(c(=O)c3cc(Cl)ccc31)C(=O)CC(c1ccc(C(F)(F)F)cc1)C2 (centres undefined) |  |  |  | -0.2 | 0.4 | -0.2 |  |  | 
19 | CCCCCCn1c2c(c(=O)c3cc(Cl)ccc31)C(=O)CC(c1ccc(C(F)(F)F)cc1)C2 (centres undefined) |  |  |  | 0.1 | 0.1 | 0 |  |  | 
20 | O=C1CC(c2ccc(C(F)(F)F)cc2)Cc2nc3c(Br)cc(Br)cc3c(O)c21 (centres undefined) |  |  |  | 0.6 | 0 | 0.2 |  |  | 
21 | COc1ccccc1C1CC(=O)c2c(nc3ccc(Cl)cc3c2O)C1 (centres undefined) | 5 | 4 |  | 8.3 |  | 0.7 |  |  | 
22 | O=C1CC(c2ccc(C(F)(F)F)cc2)Cc2nc3cccc(Cl)c3c(O)c21 (centres undefined) | 5 | 5 |  | 8.7 |  |  |  |  | 
23 | CCN(CC)CCOc1ccc(C2CC(=O)c3c(n([O-])c4ccc(Cl)cc4c3=O)C2)cc1.[Na+] (centres undefined) |  |  |  |  | 5.3 | 1.5 |  |  | 

Row | Structure (SMILES) | No. of cured mice (Plasmodium berghei [1]) | No. of cured mice (Plasmodium berghei [2]) | No. of cured mice (Plasmodium berghei [3]) | Delta mean survival time (Plasmodium berghei [4]) | Delta mean survival time (Plasmodium berghei [5]) | Delta mean survival time (Plasmodium berghei [6]) | Delta mean survival time (Plasmodium berghei [7]; 80 mg/kg) | Delta mean survival time (Plasmodium berghei [8]) | Delta mean survival time (Plasmodium berghei [7])
24 | CN(C)CCC/N=C1\CC(c2ccncc2)Cc2c1c(=O)c1cc(Cl)ccc1n2O (centres undefined) |  |  |  | 0 | 1.4 | 0 |  |  | 
25 | CC(C)C1CC(=O)c2c(n(C)c3ccccc3c2=O)C1 (centres undefined) |  |  |  | -0.2 | 0.5 | 0.2 |  |  | 
26 | O=C1CC(c2ccc(Cl)c(Cl)c2)Cc2c1c(=O)c1c(Cl)c(Cl)ccc1n2O (centres undefined) |  |  |  |  | 0.3 | 0.1 |  |  | 
27 | O=C1CC(c2ccc(C3CCCCC3)cc2)Cc2c1c(=O)c1cc(Cl)ccc1n2O (centres undefined) |  |  |  | 0.9 | 4.1 | 1.3 |  |  | 
28 | O=C1CC(c2ccc(C(F)(F)F)cc2)Cc2nc3ccc(C(F)(F)F)cc3c(O)c21 (centres undefined) |  |  |  | 0.1 | -0.1 | 0.1 |  |  | 
29 | O=c1c2c(n(O)c3ccc(Cl)cc13)CC(c1ccc(Cl)c(Cl)c1)C/C2=N\CCCN1CCCCC1 (centres undefined) | 5 | 4 | 5 | 5.9 |  | 8.7 |  |  | 9.2
30 | O=C1CC(c2ccc(Cl)c(Cl)c2)Cc2c1c(=O)c1cc(Cl)ccc1n2O (centres undefined) | 5 | 2 | 5 | 5 |  | 11 |  | 3.2 | 10.8
31 | CN(C)CCC/N=C1\CC(c2cccc(C(F)(F)F)c2)Cc2c1c(=O)c1cc(Cl)ccc1n2O (centres undefined) | 5 | 4 | 5 | 6.9 |  | 12.4 |  | 4.8 | 9.6
32 | CCc1ccc2nc3c(c(O)c2c1)C(=O)CC(c1ccc(C(F)(F)F)cc1)C3 (centres undefined) |  |  |  | 0 | 0.2 | 0.4 |  |  | 
33 | CN(C)CCC/N=C1\CC(c2ccc(C3CCCCC3)cc2)Cc2c1c(=O)c1cc(Cl)ccc1n2O (centres undefined) | 5 | 3 |  | 5 |  | 9.4 |  |  | 
34 | COc1ccc(C2CC(=O)c3c(nc4ccc(Cl)cc4c3O)C2)cc1 (centres undefined) |  |  |  | -0.1 | -0.1 | 0.1 |  |  | 
35 | CSc1ccc(C2CC(=O)c3c(nc4ccc(Cl)cc4c3O)C2)cc1 (centres undefined) |  |  |  | 4.4 | 12.4 | 8.6 |  |  | 
36 | O=C1CC(c2ccc(C(F)(F)F)cc2)Cc2nc3ccc(F)cc3c(O)c21 (centres undefined) | 5 |  |  | 7.1 |  | 8.9 |  |  | 
37 | O=C1CC2(CCCCC2)Cc2c1c(=O)c1cc(Cl)ccc1n2O |  |  |  | 0 | 0 | 0.2 |  |  | 
38 | O=C1CC(c2ccc(C(F)(F)F)cc2)Cc2nc3cc(Cl)ccc3c(O)c21 (centres undefined) |  |  |  | -0.4 | 0.4 | 0.2 |  |  | 
39 | O=C1CC(c2ccc(C(F)(F)F)cc2)Cc2nc3c(Cl)cc(Cl)cc3c(O)c21 (centres undefined) |  |  |  | -0.2 | 0 | 0.4 |  |  | 
40 | CN(C)CCC/N=C1\CC(c2ccccc2Cl)Cc2nc3ccc(Cl)cc3c(O)c21 (centres undefined) | 5 | 2 | 5 | 5.6 |  | 11.3 |  |  | 6.3
41 | CN(C)CCC/N=C1\CC(c2ccc(C(F)(F)F)cc2)Cc2nc3c(Cl)cc(Cl)cc3c(O)c21 (centres undefined) | 5 | 4 | 5 | 6.3 |  | 8 |  |  | 8.2
42 | O=C1c2c(nc3ccc(Cl)cc3c2O)CC(c2ccc(Cl)c(Cl)c2)C1c1ccccc1 (centres undefined) |  |  |  | 0 | 1.4 | 0.4 |  |  | 
43 | COc1ccc2nc3c(c(O)c2c1)/C(=N/CCCN(C)C)CC(c1ccc(C(F)(F)F)cc1)C3 (centres undefined) | 5 | 2 | 5 | 5.5 |  | 8.7 |  | 0.7 | 6.1
44 | O=C1CC(c2ccc(C(F)(F)F)cc2)Cc2nc3ccccc3c(O)c21 (centres undefined) | 5 | 4 | 5 | 4.6 |  | 10.8 |  | 2.7 | 8.2
45 | CC1(C)CC(=O)c2c(nc3ccc(Cl)cc3c2O)C1 | 4 |  | 3 |  |  |  |  |  | 
